From ChEMBL document CHEMBL4406880, “Design, synthesis, and bioactivity of dihydropyrimidine derivatives as kinesin spindle protein inhibitors” (Bioorg Med Chem, 2019)
Values belong to the compound of their own block, whether it stands above or below them.

Experiments:
[1] = Inhibition of kinesin (unknown origin) assessed as reduction in ATPase activity using microtubule as substrate measured for 5 to mins; parameters: species or system Homo sapiens
[2] = tested on: MCF7; assay: Antiproliferative activity against human MCF7 cells assessed as growth percentage incubated for 72 hrs by XTT assay; type: functional, cell-based; settings: MCF7, 72 h
[3] = tested on: HeLa; assay: Antiproliferative activity against human HeLa cells assessed as growth percentage incubated for 72 hrs by XTT assay; type: functional, cell-based
[4] = Growth inhibition of human HEK293 cells assessed as cell viability at 0.39 ug incubated for 48 hrs by MTT assay relative to control; type: cell-based; settings: read-out: Activity
[5] = Growth inhibition of human HEK293 cells assessed as cell viability at 1.56 ug incubated for 48 hrs by MTT assay relative to control; type: cell-based; settings: read-out: Activity
[6] = Growth inhibition of human HEK293 cells assessed as cell viability at 6.25 ug incubated for 48 hrs by MTT assay relative to control; type: cell-based; settings: read-out: Activity
[7] = Growth inhibition of human HEK293 cells assessed as cell viability at 25 ug incubated for 48 hrs by MTT assay relative to control; type: cell-based; settings: read-out: Activity
[8] = Growth inhibition of human HEK293 cells assessed as cell viability at 100 ug incubated for 48 hrs by MTT assay relative to control; type: cell-based; settings: read-out: Activity
[9] = tested on: SNB-75; assay: Cell cycle arrest in human SNB75 cells assessed as accumulation in G0/G1 phase at 2 uM incubated for 24 hrs by propidium iodide based flow cytometry (reference value: 55.62 %); type: functional
Outline: (§1)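 SNB-75 cells were exposed to 2 µM for 24 h at 37 °C, 5% CO2, then washed with PBS and fixed in 70% ethanol on ice for 15 min. They were stained 1 h at room temperature with 50 µg/mL propidium iodide, 0.1 mg/mL RNase A and 0.05% Triton X-100. DNA content was read by flow cytometry to give the % of cells in pre-G1, G0/G1, S and G2/M.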

[10] = tested on: SNB-75; assay: Cell cycle arrest in human SNB75 cells assessed as accumulation in S phase at 2 uM incubated for 24 hrs by propidium iodide based flow cytometry (reference value: 33.92 %); type: functional; outline: as §1
[11] = tested on: SNB-75; assay: Cell cycle arrest in human SNB75 cells assessed as accumulation in G2/M phase at 2 uM incubated for 24 hrs by propidium iodide based flow cytometry (reference value: 10.46 %); type: functional; outline: as §1
[12] = tested on: SNB-75; assay: Cell cycle arrest in human SNB75 cells assessed as accumulation in preG1 phase at 2 uM incubated for 24 hrs by propidium iodide based flow cytometry (reference value: 1.85 %); type: functional; outline: as §1
[13] = tested on: SNB-75; assay: Induction of apoptosis in human SNB75 cells assessed as early apoptotic cells at 2 uM incubated for 24 hrs by annexin V FITC and propidium iodide based flow cytometry (reference value: 0.82 %); type: functional
[14] = tested on: SNB-75; assay: Induction of apoptosis in human SNB75 cells assessed as late apoptotic cells at 2 uM incubated for 24 hrs by annexin V FITC and propidium iodide based flow cytometry (reference value: 0.59 %); type: functional
[15] = tested on: SNB-75; assay: Induction of apoptosis in human SNB75 cells assessed as necrosis at 2 uM incubated for 24 hrs by annexin V FITC and propidium iodide based flow cytometry (reference value: 0.44 %); type: functional
[16] = tested on: MDA-MB-435; assay: Induction of apoptosis in human MDA-MB-435 cells assessed as active caspase 3 level incubated for 2 hrs by ELISA (reference value: 1); type: functional
Outline: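 Active caspase-3 was measured by human sandwich ELISA. Samples were incubated on the plate for 2 h at room temperature. This was followed by 1 h with detection antibody, 30 min with anti-rabbit IgG-HRP, and 30 min with chromogen, with all steps at room temperature. Absorbance was read at 450 nm, and levels were read from a standard curve.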

[17] = tested on: MDA-MB-435; assay: Induction of apoptosis in human MDA-MB-435 cells assessed as active caspase 9 level incubated for 2 hrs by ELISA (reference value: 1); type: functional
Outline: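 Caspase-9 was measured by human ELISA on cell lysates, with samples in duplicate. Samples were incubated with detection antibody for 2 h at room temperature. This was followed by 1 h with anti-rabbit IgG-HRP and 10 min with TMB substrate. After a stop solution, absorbance was read at 450 nm.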

[18] = target: Kinesin-like protein KIF11 (Homo sapiens, UniProt P52732); assay: Inhibition of recombinant human His-tagged Eg5 (1 to 368 residues) assessed as reduction in ATPase activity by […] based assay
Kinesin-like protein KIF11, sequence (P52732 whole entry, the tested form may be a part): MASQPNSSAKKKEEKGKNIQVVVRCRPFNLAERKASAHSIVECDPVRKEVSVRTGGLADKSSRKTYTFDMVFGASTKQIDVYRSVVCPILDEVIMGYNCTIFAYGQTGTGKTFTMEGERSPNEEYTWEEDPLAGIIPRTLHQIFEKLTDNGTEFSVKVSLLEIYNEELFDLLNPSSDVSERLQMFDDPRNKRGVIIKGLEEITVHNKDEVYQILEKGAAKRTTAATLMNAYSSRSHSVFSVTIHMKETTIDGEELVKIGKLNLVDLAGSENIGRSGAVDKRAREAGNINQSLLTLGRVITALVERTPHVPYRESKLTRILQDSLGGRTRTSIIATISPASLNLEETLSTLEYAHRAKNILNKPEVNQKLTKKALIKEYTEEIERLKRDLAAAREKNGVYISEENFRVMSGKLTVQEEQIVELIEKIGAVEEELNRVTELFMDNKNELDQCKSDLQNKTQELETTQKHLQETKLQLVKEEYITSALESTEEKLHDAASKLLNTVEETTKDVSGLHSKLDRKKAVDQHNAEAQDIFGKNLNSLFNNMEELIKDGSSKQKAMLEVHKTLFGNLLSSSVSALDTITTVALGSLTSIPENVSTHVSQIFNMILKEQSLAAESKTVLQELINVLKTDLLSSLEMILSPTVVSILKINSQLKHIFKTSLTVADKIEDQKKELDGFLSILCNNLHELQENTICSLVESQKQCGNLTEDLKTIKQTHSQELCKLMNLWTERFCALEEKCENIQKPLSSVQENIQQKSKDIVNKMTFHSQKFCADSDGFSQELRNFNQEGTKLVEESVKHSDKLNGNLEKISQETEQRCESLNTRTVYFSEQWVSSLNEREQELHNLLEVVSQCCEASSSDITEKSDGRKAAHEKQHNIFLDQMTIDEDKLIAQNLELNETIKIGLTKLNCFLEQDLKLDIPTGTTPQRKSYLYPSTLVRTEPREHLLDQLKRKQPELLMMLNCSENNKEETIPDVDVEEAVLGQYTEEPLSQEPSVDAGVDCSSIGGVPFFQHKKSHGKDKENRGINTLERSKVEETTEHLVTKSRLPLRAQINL

IC50 [1]: 0.1 µM
SMILES: CC1=C(C(=O)c2ccccc2)C(c2cccc(O)c2)NC(=S)N1C (centres undefined)

IC50 [2]: 55 µM | IC50 [3]: 40 µM
SMILES: CC1=C(C(=O)OCc2ccccc2)C(c2ccco2)NC(=O)N1 (centres undefined)

SMILES: COc1cccc2c1C(=O)c1c(O)c3c(c(O)c1C2=O)C[C@@](O)(C(=O)CO)C[C@@H]3O[C@H]1C[C@H](N)[C@H](O)[C@H](C)O1 [DOXORUBICIN]
viability at 48 h, 0.39 ug [4]: 75.1% | viability at 48 h, 1.56 ug [5]: 64.7% | viability at 48 h, 6.25 ug [6]: 55.2% | viability at 48 h, 25 ug [7]: 43.6% | viability at 48 h, 100 ug [8]: 33.8%

IC50 [1]: 20 µM | IC50 [18]: 20 µM
SMILES: CCOC(=O)C1=C(C)NC(=S)NC1c1cccc(O)c1 (centres undefined) [MONASTROL]
Activity [9]: 29.56% | Activity [10]: 29.18% | Activity [11]: 41.26% | Activity [12]: 22.58% | Activity [13]: 4.72% | Activity [14]: 15.54% | Activity [15]: 2.32% | fold change (FC) [16]: 6.9 | fold change (FC) [17]: 11.92
